In ChEMBL document CHEMBL4406804, “Discovery of a Potent Steroidal Glucocorticoid Receptor Antagonist with Enhanced Selectivity against the Progesterone and Androgen Receptors (OP-3633)” (J Med Chem, 2019):
In brackets after ≈: the same amount, converted by molar mass. Activity calls are given as the source filed them. The calls are words filed in the database; no cut-off is given here.

Assays:
[1] = molecular target: T1, Progesterone receptor (Homo sapiens, UniProt P06401); experiment: Antagonist activity at human progesterone receptor expressed in CHO-K1 cells harboring firefly luciferase gene after 20 hrs by One-Glo luciferase reporter gene assay; type: cell-based
T1 sequence (P06401 whole entry): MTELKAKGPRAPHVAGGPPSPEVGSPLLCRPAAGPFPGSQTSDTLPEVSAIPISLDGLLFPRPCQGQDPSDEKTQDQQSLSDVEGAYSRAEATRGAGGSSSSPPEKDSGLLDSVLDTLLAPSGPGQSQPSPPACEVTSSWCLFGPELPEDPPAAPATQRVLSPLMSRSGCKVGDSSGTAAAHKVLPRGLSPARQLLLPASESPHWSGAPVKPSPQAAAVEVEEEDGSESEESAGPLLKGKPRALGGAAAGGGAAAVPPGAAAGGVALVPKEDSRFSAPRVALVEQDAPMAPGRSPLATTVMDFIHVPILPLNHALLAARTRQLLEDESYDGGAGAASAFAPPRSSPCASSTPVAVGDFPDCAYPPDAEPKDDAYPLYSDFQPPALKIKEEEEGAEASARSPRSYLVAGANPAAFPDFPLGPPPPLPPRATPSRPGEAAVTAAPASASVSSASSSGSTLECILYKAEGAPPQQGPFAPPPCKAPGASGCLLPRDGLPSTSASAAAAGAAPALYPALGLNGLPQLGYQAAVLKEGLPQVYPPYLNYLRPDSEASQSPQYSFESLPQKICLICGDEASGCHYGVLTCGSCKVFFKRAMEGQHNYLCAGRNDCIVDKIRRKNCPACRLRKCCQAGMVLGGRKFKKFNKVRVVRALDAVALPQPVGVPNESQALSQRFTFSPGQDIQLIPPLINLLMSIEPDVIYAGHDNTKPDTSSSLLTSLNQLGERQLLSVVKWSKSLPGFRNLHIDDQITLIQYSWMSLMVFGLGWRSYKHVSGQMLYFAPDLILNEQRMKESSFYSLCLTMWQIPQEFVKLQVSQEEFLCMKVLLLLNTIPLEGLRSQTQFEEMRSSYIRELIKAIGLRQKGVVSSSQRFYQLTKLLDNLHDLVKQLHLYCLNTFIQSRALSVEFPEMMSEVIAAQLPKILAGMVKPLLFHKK
In short: (§1)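 Cell-based luciferase reporter assays for GR, AR and PR, run in agonist and antagonist modes. Potency and Emax are averages of at least two determinations, reported with SD.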

[2] = molecular target: T2, Androgen receptor (Homo sapiens, UniProt P10275); experiment: Antagonist activity at human androgen receptor in human LNCAP cells harboring firefly luciferase gene after 20 hrs by One-Glo luciferase reporter gene assay; type: cell-based; in short: as §1
T2 sequence (P10275 whole entry): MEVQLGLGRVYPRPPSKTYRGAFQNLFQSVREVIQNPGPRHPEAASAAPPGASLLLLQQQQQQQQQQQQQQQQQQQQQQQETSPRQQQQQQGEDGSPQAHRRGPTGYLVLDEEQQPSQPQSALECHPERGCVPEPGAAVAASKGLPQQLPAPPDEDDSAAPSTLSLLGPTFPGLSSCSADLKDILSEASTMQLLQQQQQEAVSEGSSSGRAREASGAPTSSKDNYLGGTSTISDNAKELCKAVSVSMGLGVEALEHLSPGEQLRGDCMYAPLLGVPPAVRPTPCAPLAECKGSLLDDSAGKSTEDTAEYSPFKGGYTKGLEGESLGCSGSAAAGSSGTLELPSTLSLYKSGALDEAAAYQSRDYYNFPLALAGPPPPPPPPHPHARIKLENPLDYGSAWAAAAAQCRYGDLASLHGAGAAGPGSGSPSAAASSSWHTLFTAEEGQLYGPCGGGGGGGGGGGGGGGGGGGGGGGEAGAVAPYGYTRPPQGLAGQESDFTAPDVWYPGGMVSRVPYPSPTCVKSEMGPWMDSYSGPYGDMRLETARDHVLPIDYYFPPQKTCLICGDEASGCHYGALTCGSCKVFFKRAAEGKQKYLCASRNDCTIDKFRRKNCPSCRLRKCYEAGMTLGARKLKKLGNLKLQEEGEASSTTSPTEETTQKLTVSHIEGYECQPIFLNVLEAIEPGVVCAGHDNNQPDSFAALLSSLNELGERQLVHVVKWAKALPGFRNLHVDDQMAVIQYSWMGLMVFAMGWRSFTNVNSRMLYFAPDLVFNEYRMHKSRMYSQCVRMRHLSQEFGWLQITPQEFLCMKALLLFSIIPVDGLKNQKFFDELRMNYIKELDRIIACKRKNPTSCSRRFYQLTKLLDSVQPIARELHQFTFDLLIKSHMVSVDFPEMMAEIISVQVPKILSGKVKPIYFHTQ

[3] = molecular target: T3, Progesterone receptor (Homo sapiens) (UniProt P06401); experiment: Agonist activity at human progesterone receptor expressed in CHO-K1 cells harboring firefly luciferase gene after 20 hrs by One-Glo luciferase reporter gene assay; type: cell-based; in short: as §1
T3 sequence (whole entry): T1 sequence (P06401 whole entry)

[4] = species: Homo sapiens; experiment: Selectivity ratio, ratio of IC50 for human androgen receptor in human LNCAP cells to IC50 for human glucocorticoid receptor expressed in CHO-K1 cells harboring firefly luciferase gene; type: cell-based
[5] = molecular target: T4, Glucocorticoid receptor (Homo sapiens) (UniProt P04150); experiment: Antagonist activity at human glucocorticoid receptor expressed in CHO-K1 cells harboring firefly luciferase gene assessed as inhibition of glucocorticoid receptor activity at 0.01 to 10000 nM after 20 hrs by One-Glo luciferase reporter gene assay relative to mifepristone; type: cell-based; design: scale not given: the % may be the effect or the level left; in short: as §1
T4 sequence (whole entry): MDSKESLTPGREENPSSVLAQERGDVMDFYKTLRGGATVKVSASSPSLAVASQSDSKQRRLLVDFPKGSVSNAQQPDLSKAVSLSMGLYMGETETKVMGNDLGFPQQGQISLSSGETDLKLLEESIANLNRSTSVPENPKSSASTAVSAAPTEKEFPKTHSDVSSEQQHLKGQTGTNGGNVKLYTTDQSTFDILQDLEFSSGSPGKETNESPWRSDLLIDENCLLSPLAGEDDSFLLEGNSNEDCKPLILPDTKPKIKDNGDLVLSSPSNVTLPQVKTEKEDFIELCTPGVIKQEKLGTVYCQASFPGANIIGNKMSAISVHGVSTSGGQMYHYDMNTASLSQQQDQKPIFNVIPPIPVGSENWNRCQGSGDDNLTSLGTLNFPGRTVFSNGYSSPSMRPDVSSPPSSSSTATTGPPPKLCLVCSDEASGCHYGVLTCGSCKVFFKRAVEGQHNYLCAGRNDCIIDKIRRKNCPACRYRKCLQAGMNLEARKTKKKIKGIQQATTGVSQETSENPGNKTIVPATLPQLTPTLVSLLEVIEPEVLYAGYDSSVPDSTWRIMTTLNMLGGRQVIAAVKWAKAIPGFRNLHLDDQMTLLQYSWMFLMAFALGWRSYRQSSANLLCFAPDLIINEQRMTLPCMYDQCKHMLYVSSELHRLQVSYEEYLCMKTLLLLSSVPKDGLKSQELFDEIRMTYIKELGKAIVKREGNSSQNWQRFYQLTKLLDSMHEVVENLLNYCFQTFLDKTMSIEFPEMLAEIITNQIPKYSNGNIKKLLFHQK

[6] = molecular target: T5, Glucocorticoid receptor (Homo sapiens, UniProt P04150); experiment: Displacement of fluormone tracer from full length human recombinant glucocorticoid receptor expressed in baculovirus expression system incubated for 2 hrs by competitive fluorescence polarization binding assay
T5 sequence (P04150 whole entry): T4 sequence (whole entry)

[7] = molecular target: T5, Glucocorticoid receptor; experiment: Antagonist activity at human glucocorticoid receptor expressed in CHO-K1 cells assessed as inhibition of glucocorticoid receptor-dexamethasone coactivator protein-protein interaction incubated for 24 hrs by bioluminescence assay; type: cell-based
[8] = Solubility of compound in fasted state simulated gastric fluid at pH 1.2; type: physicochemical
[9] = Solubility of compound in PBS at pH 7.4; type: physicochemical
[10] = Solubility of compound in fasted state simulated intestinal fluid at pH 6.5; type: physicochemical
[11] = molecular target: T2, Androgen receptor; experiment: Agonist activity at human androgen receptor in human LNCAP cells harboring firefly luciferase gene after 20 hrs by One-Glo luciferase reporter gene assay; type: cell-based
[12] = molecular target: T5, Glucocorticoid receptor; experiment: Antagonist activity at human glucocorticoid receptor expressed in CHO-K1 cells harboring firefly luciferase gene after 20 hrs by One-Glo luciferase reporter gene assay; type: cell-based
[13] = molecular target: T2, Androgen receptor; experiment: Agonist activity at human androgen receptor in human LNCAP cells harboring firefly luciferase gene after 20 hrs by One-Glo luciferase reporter gene assay relative to mifepristone; type: cell-based; in short: as §1
[14] = molecular target: CYP3A4 (Homo sapiens, UniProt P08684); experiment: Inhibition of CYP3A4 (unknown origin) at 10 uM using midazolam as substrate relative to control; type: ADME; details: probe midazolam
CYP3A4, sequence (P08684 whole entry): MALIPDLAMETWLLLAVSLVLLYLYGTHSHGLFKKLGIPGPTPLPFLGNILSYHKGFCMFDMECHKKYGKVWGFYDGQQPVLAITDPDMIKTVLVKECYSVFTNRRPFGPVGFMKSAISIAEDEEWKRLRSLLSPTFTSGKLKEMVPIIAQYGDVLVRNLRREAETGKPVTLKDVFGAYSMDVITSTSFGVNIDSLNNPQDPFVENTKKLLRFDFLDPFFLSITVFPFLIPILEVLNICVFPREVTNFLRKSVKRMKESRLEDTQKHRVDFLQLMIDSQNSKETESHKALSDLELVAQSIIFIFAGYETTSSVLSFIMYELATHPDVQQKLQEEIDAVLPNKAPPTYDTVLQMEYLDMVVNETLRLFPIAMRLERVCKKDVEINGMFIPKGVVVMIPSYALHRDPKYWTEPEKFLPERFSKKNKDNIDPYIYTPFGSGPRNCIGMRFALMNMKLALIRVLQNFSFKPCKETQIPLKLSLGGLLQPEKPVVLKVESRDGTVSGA

[15] = molecular target: T6, CYP2C8 (Homo sapiens, UniProt P10632); experiment: Inhibition of CYP2C8 (unknown origin) at 10 uM using paclitaxel as substrate relative to control; type: ADME; details: probe paclitaxel
T6 sequence (P10632 whole entry): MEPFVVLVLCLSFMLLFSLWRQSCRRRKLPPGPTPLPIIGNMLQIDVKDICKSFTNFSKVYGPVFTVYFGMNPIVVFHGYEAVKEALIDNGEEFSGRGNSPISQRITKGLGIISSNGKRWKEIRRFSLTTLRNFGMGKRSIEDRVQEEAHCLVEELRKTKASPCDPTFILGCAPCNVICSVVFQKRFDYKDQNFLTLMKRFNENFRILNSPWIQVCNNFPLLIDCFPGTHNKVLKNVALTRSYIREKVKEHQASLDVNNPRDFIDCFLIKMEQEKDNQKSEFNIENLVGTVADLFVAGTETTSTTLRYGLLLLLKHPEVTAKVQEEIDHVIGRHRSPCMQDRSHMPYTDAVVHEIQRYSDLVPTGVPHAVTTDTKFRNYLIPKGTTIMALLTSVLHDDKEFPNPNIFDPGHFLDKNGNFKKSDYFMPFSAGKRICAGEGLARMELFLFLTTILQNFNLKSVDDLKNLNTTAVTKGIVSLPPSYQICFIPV

Structure (SMILES)	IC50 [1] [nM]	IC50 [2] [nM]	agonist activity [3]	Ratio [4]	Activity [5] [%]	IC50 [6] [nM]	IC50 [7] [nM]	solubility [8] [µM]	solubility [9] [µM]	solubility [10] [µM]	EC50 [11] [nM]	IC50 [12] [nM]	Emax at 20 h [13] [%]	inhibition at 10 µM [14] [%]	inhibition at 10 µM [15] [%]
CN(C)c1ccc([C@H]2C[C@@]3(C)[C@@H](CC[C@@]3(O)C#CC(C)(C)C)[C@@H]3CCC4=CC(=O)CCC4=C32)cc1	14.4	129	inactive	10 to 30	100	8	7.5	–	–	–	–	–	–	–	–
CC#C[C@]1(O)CC[C@H]2[C@@H]3CCC4=CC(=O)CCC4=C3[C@@H](c3ccc(N(C)C)cc3)C[C@@]21C [MIFEPRISTONE]	–	–	–	–	–	–	–	> 1160	3 (≈ 1.29 µg/mL)	5.4 (≈ 2.32 µg/mL)	–	–	–	–	–
CN(C)c1ccc([C@H]2C[C@@]3(C)[C@@H](CC[C@@]3(O)C#CC(C)(C)C)[C@@H]3CCC4=CC(=O)CC[C@]4(C)[C@H]32)cc1	2490	> 5000	inactive	70	100	–	–	–	–	–	> 2500	33.6	7.4	71	84
CN(C)c1ccc([C@H]2C[C@@]3(C)[C@@H](CC[C@@]3(O)C#CC3CC3)[C@@H]3CCC4=CC(=O)CC[C@]4(C)[C@H]32)cc1	1490	1450	inactive	–	100	–	–	–	–	–	> 2500	28.5	5.4	53	70
CC(C)(C)C#C[C@]1(O)CC[C@H]2[C@@H]3CCC4=CC(=O)CC[C@@H]4[C@H]3[C@@H](c3ccc(N4CCN(S(C)(=O)=O)CC4)cc3)C[C@@]21C	4.6	359	inactive	10 to 30	100	–	–	–	–	–	> 2500	12.2	18.1	–	–
